Screening data from PubChem BioAssay.
CSC inhib = cancer stem cell inhibition; cancer stem cell-like cells viability, luminescence; inhibition, % at 7.5 µM; hit rate 1.1% among 300,000; AID 2717; in the data active = inhibition above about 75%; inconclusive = no clear call, values can overlap the other calls; tested in HMLE shEcad cells
TAG inh = inhibitors of triacylglycerol accumulation | inhibition, % at 12.5 µM | AID 651582 | hit rate 0.66% among 230,000 | H9c2 cells, Nile Red lipid (TAG) fluorescence; cells loaded with 200 µM oleic acid;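 active = pattern-corrected inhibition of lipid staining of at least 50% with the nuclear-stain viability signal not falling by more than 50%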;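 also: 0% = DMSO wells and 100% = triacsin C control wells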
T cruzi inh = T. cruzi replication inhibition; AID 1885; inhibition, % (no concentration beside the values); hit rate 1.4% among 300,000; T. cruzi beta-gal in NIH3T3, luminescence, 90 h;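 active = mean inhibition across valid replicates above about 55%, limit read from the data; inconclusive = mean below that limit but half or more replicates reach it; inactive = mean below it, under half of replicates reach it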;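 also: signal also drops with host cell toxicity which is not excluded here; 0% = plate median of DMSO wells and 100% = zero luminescence signal; higher percent means less beta-gal luminescence so fewer parasites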
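System – NIH/3T3 host cells with β-galactosidase reporter T. cruzi · Doses – single 50 nL compound addition per well in DMSO · Reagent – 5000 T. cruzi trypomastigotes/well · Medium – Low-serum DMEM with 2% FBS · Timing – ≥90 h infection period, 3 h prior cell attachment · Evaluation – parasite load inhibition, % · Technique – GalScreen luminescence, 60 min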
A1 inh = inhibitors of the anti-apoptotic protein A1, read as caspase activation; MEF A1-2A-BIM cells, Caspase-Glo 3/7 luminescence, 3 h; percent of clofoctol response, vehicle zero; caspase activation, % (concentration not given with the values); hit rate 0.066% among 330,000; AID 2462;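 active = over half of replicate activation scores above 10%, or exactly half above 10 with the replicate mean above 10; inconclusive = replicate mean below 10 yet half the replicates above 10; inactive = over half of replicates below 10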
Beta cell apopt = blocks beta cell apoptosis. INS-1E cytokine-induced death, ATP luminescence, 48 h; percent of positive-control rescue, neutral wells zero. protection from apoptosis, % (test concentration not listed). hit rate 0.8% among 300,000;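 active = Every replicate reaches about 75%, or at least half do and their mean reaches it too, limit read from the data; inconclusive = At least half of replicates reach the limit but their mean does not; inactive = Under half of replicates reach the limit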;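 also: 0% = cytokine-treated negative control wells and 100% = positive control rescue; higher means more ATP so stronger rescue from cytokine killing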
Calb FLC = affects C. albicans growth with fluconazole. hit rate 0.57% among 300,000. C. albicans CaCi-2 (fluconazole-resistant clinical isolate) + fluconazole, Alamar Blue growth, 48 h. growth inhibition, % (no concentration beside the values);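 active = growth inhibition above about 58% in most replicates, limit read from the data, passing the limit was not always enough; inconclusive = exactly half the replicates above a set limit; inactive = most replicates below a set limit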;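 also: all wells also contain fluconazole at 8 µg/ml as a sub-toxic cotreatment; 0% = median of DMSO wells and 100% = median of geldanamycin control wells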
Numbers without * were called inactive; ? = inconclusive; / = no result given. Compounds with a hit are over-represented: about 3.1% of the library has one in this group of screens.

SMILES	CSC inhib	TAG inh	T cruzi inh	A1 inh	Beta cell apopt	Calb FLC
CCOc1ccc(-n2c(-c3ccccc3)c[n+]3c2CCC3)cc1	-5	-19	62*	0	104*	-16
O=[N+]([O-])c1cc(C(F)(F)F)ccc1NCCCCNS(=O)(=O)c1ccc(Cl)cc1	/	/	-1	0	88*	6
COc1ccc(C2c3ccc(O)cc3Oc3ncn(Cc4ccco4)c(=N)c32)cc1OC (stereo unspecified)	26	-12	10	-1	0	-5
Cc1nc2ccc(N=NC3=C(O)CC(C)(C)CC3=O)cc2s1	-7	/	7	0	-5	-6
Cc1ccc(C(=O)NC(=S)N2CCCCCC2)cc1	/	-21	/	0	-1	/
Cc1ccc(S(=O)(=O)n2cc(C=O)c3ccccc32)cc1	11	-6	1	0	-3	9
O=C(Cc1ccc(Cl)cc1)Nc1ccc2c(c1)C(=O)NC2=O	91*	-5	-7	-10	119*	5
COc1ccc(OC)c(Nc2nc(N(C)c3ccccc3)nc(N)c2[N+](=O)[O-])c1	43	/	69*	0	20	8
Cc1ccc(S(=O)(=O)/N=C(\N)Nc2nc(C)c3ccccc3n2)cc1	0	/	19	0	0	-6
O=C1C(Cl)=C(Nc2ccc(O)cc2)C(=O)c2ccccc21	124*	5	63*	0	6	2
COc1ccc(-c2noc(-c3ccccc3C(=O)Nc3cccnc3)n2)cc1OC	-4	/	-5	-1	11	-15
C=C(C)COc1ccc(-c2ncncc2-c2ccc(Br)cc2)c(O)c1	7	/	44	-1	7	5
O=S(=O)(c1ccccc1)N(CC(O)Cn1c2ccccc2c2ccccc21)c1ccccc1 (stereo unspecified)	95*	/	35	0	/	4
CC(Sc1nnc(-c2ccco2)n1N)C(=O)NCc1ccc2c(c1)OCO2 (stereo unspecified)	/	-31	/	/	/	/
Cc1ccc(S(=O)(=O)/N=C2/NC(=O)/C(=C\c3cc(Br)cc(Br)c3O)S2)cc1	29	-9	/	3	-3	123*
CCOc1ccccc1N1CCN(c2ncnc3scc(-c4ccc(OC)cc4)c23)CC1	7	20	61*	1	4	-6
Cc1ccc(NC(=O)c2ccc(OCc3c(C)noc3C)cc2)nc1	-11	15	/	2	-1	/
O=C(NCc1ccco1)C1Cc2c(-c3cccc(F)c3)ccnc2O1 (stereo unspecified)	/	50	/	/	/	/
COC(=O)c1cc(=O)n(CCc2ccccc2F)c(=Nc2ccc(F)c(Cl)c2)s1	122*	1	54	0	76*	-1
CCOC(=O)C(C)Oc1cccc2c(=O)n(CC(=O)Nc3ccc4c(c3)OCCO4)ccc12 (stereo unspecified)	-20	10	1	1	12	-5
CN(C)CCCOc1ccc(C(C)(C)c2ccccc2)cc1	44	-11	25	0	/	22
CC1CCCCC1NC(=O)c1ccc(NC2=NC3CS(=O)(=O)CC3S2)cc1 (stereo unspecified)	0	/	0	3	2	1
CCOC(=O)C1CCCN(C(=O)c2ccc(-c3ccc([N+](=O)[O-])cc3)o2)C1 (stereo unspecified)	19	0	44	2	-5	-5
CCC(=O)NC(c1ccc(Cl)cc1Cl)c1ccc2cccnc2c1O (stereo unspecified)	104*	55*	67*	0	104*	107*
CC1=NN(c2ccccc2)C(=O)/C1=C/C=C/c1ccccc1	84*	-5	1	1	/	14
CCCC(O)(c1ccc(Cl)cc1)C(CN1CCOCC1)c1ccc(Cl)cc1 (stereo unspecified)	94*	/	-9	-1	7	8
COc1cccc(-n2nnnc2SCC(=O)Nc2ccccc2OC)c1	1	-13	1	0	-2	-3
CN(C)CCNC(=O)c1ccc(Sc2ccc(Br)cc2)c([N+](=O)[O-])c1	67	-7	77*	0	1	-1
O=[N+]([O-])c1cc(C(F)(F)F)ccc1NCCNC(=S)Nc1ccc(Cl)cc1	106*	/	?	-1	36	-15
